# Assay outcomes: PubChem, The Scripps Research Institute Molecular Screening Center
# HTRA1 inh: inhibitors of human serine peptidase HTRA1; Q92743; recombinant HTRA1, FP-rhodamine activity-based probe, fluorescence polarization; inhibition, % at 5.96 µM; 340,000 compounds, 0.5% hits; in the data active = inhibition above about 36%;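 note: 0% = enzyme with DMSO and 100% = wells lacking enzyme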
# Target sequence (Q92743 whole entry, looked up): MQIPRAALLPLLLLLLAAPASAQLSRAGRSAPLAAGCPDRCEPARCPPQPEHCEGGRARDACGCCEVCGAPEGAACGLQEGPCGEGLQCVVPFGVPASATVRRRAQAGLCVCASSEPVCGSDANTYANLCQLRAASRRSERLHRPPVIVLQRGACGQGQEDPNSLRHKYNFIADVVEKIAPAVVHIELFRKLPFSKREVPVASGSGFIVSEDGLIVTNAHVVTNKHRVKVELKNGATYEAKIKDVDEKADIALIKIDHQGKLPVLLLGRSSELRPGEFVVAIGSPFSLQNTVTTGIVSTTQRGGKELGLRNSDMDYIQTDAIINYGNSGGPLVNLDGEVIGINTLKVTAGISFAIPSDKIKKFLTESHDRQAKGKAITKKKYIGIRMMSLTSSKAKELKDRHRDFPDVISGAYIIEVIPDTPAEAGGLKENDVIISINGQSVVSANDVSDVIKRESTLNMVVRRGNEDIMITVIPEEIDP
# PRMT1 FP inh: inhibitors of human PRMT1. Q99873. recombinant PRMT1, activity-based probe fluorescence polarization. inhibition, % at 2.79 µM. 370,000 compounds, 1.3% hits;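 active = inhibition above about 21% made by adding two undisclosed values, limit read from the data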
# TCR-CD3 inh: human TCR-CD3 binding inhibition; TAMRA-labeled TCR probe fluorescence, biochemical; inhibition, % at 9.4 µM; 360,000 compounds, 0.37% hits; AID 651800; in the data active = inhibition above about 19%;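 note: recombinant mutant TCR 2C K166C tagged with TAMRA read by polarization; 0% = receptor in buffer alone and 100% = receptor with positive control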
# SIAE primary: human SIAE inhibition, primary screen; Q9HAT2; SIAE FP-Rh probe binding, fluorescence polarization; inhibition, % at 9.66 µM; 370,000 compounds, 0.69% hits; AID 1053197;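 active = inhibition above a cutoff: mean of compounds within the control limits plus 3 SD of those, cut at about 17% in these data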;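 note: 0% = plate median of compound wells and 100% = probe without SIAE protein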
# rCAG RNA binder: r(CAG) repeat RNA binding | TO-PRO-1 dye displacement fluorescence | inhibition, % at 3 µM | 370,000 compounds, 1.3% hits;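 active = inhibition above the plate cutoff, the mean of all test compounds on that plate plus 3 SD, cut at about 35% in these data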;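 note: 0% = DMSO alone and 100% = 100 µM mitoxantrone as full dye displacement; higher means more dye released from RNA so lower well fluorescence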
# mABHD4 FP: ABHD4 (mouse) inhibition, primary FP screen; 370,000 compounds, 0.54% hits; inhibition, % at 8.92 µM; purified mABHD4, FP-Rh probe fluorescence polarization; Q8VD66;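 active = inhibition exceeding the mean over every tested compound plus 3 SD, cut at about 30% in these data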;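 note: 0% = plate median of compound wells and 100% = S159A mutant with DMSO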
#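 System: mouse ABHD4 enzyme, wild type / Medium: HEPES pH 7.0, NaCl, Pluronic buffer / Reagent: FP-Rh activity-based fluorescent probe / Control set: S159A mutant high control, sample median low control / Detection: fluorescence polarization with parallel and perpendicular emission, 525/598 nm / Schedule: 45 min + 60 min at 25 °C / Compound dosing: 8.92 µM, single dose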
# HTRA1 inh conf: confirmation of human HTRA1 inhibitors | shares compounds with HTRA1 inh | recombinant HTRA1, FP-rhodamine activity-based probe, fluorescence polarization | inhibition, % at 5.96 µM | 1,600 compounds, 66% hits | AID 540248;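 active = mean inhibition over three repeats above a set limit taken from the earlier primary screen, cut at about 37% in these data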;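 note: 0% = HTRA1 with DMSO and 100% = wells lacking HTRA1; inhibitors block probe binding so polarization drops and inhibition rises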
# Active calls of the source: *; nt = no result given. In the library only some 3.5% were active in any assay of this set; here they are far more common.
SMILES,HTRA1 inh,PRMT1 FP inh,TCR-CD3 inh,SIAE primary,rCAG RNA binder,mABHD4 FP,HTRA1 inh conf
Cc1ccc2c(c1)c(C)cc[n+]2Cc1ccccc1,42*,-1,4,5,3,0,6
COc1cccc(CNc2ccc(N3CCC(C)CC3)cc2)c1OC,52*,7,-4,3,6,26,46*
N#CC1=C(SCC(=O)NC2CC2)NC(=O)C(C#N)C12CCCCC2 (stereo not drawn),3,0,3,1,2,2,nt
O=C(O)CCNc1cc(N2CCN(C(=O)c3ccco3)CC2)c2noc3c2c1C(=O)c1ccccc1-3,46*,25*,34*,30*,68*,49*,7
N#Cc1ccc(/C=C2\CC3(OC(=O)C4CCCCC4)CCCN2C3)cc1 (stereo not drawn),nt,-1,nt,-1,4,4,nt
Cc1[nH]c2c(C)cccc2c1CCNC(=O)c1ccc2c(c1[N+](=O)[O-])C(=O)c1ccccc1C2=O,42*,-4,5,5,33,7,44*
C/C(=N\NC(=O)c1cc2ccccc2cc1O)c1ccccn1,52*,3,-11,7,47*,21,18
O=C1CCC/C(=N/Nc2ccc(Cl)cc2)C1,37*,2,2,6,12,18,42*
O=C(Nc1ccc(N2CCCC2)cc1)c1cc(Cl)ccc1Cl,59*,-1,7,7,14,2,6
COc1ccccc1C(=O)Nc1ccc(S(=O)(=O)Nc2cc(C)on2)cc1,0,-4,2,27*,5,0,nt
N#C/C(=C/c1cn(CC(=O)O)c2ccccc12)C(=O)Nc1ccccc1,0,3,4,-5,5,5,nt
O=C(CSc1nc2ccccc2s1)N1CCOCC1,161*,2,6,2,10,3,-2
O=C(NC(=S)NNC(=O)c1cnccn1)c1ccc(F)cc1,15,-2,1,9,-1,8,nt
COc1cccc(/C=N/NC(=O)N/N=C/c2cccc(OC)c2O)c1O,60*,1,5,14,5,14,85*
Oc1c(C(c2ccc(Cl)cc2)N2CCCC2)cc(Cl)c2cccnc12 (stereo not drawn),41*,-5,3,9,5,10,60*
CCCC1Nc2ccc(C(=O)O)cc2C2C=CCC12 (stereo not drawn),39*,nt,nt,nt,nt,nt,39*
COC(=O)[C@@]12CCCCC=C1N(CCc1ccc(Cl)cc1)C(=O)[C@H]2CC(=O)NCc1cccc2ccccc12,nt,3,nt,-7,14,-5,nt
CC(=O)NC(c1ccccc1)c1cc([N+](=O)[O-])c2cccnc2c1O (stereo not drawn),53*,13,-5,5,9,22,69*
Cn1c(N)c(C(=O)CCc2ccccc2)c(=O)n(C)c1=O,nt,-10,5,0,1,2,nt
O=C(CSc1nnc(-c2cnccn2)n1-c1ccccc1)Nc1ccc2cn[nH]c2c1,nt,1,nt,-6,0,5,nt
CCOC(=O)Cn1cc(CN2C(C(=O)OC)CN(CCO)CCS2(=O)=O)nn1 (stereo not drawn),nt,-3,nt,-3,-1,4,nt
Cc1ccnc(Nc2nc(-c3ccc(O)cc3O)cs2)c1,37*,1,8,10,30,19,44*
CCOC(=O)c1ccc(Cl)c(NC(=O)c2ccc(-c3ccccc3)cc2)c1,-5,0,1,0,-1,3,nt
O=C(OCc1cn(Cc2ccc(C(F)(F)F)cc2)nn1)N1CCOCC1,nt,1,nt,-2,3,1,nt
CC(C)C[C@H](NC(C)(C)C(=O)NC1CCCCC1)C(=O)NCCc1c[nH]c2ccccc12,nt,2,nt,5,nt,3,nt
SMILES,HTRA1 inh,PRMT1 FP inh,TCR-CD3 inh,SIAE primary,rCAG RNA binder,mABHD4 FP,HTRA1 inh conf
COc1ccc(/C=N/Nc2ccc(C(F)(F)F)cc2[N+](=O)[O-])cc1O,9,-3,6,-9,7,6,nt
N#CC1=C(N)Oc2cc(N)ccc2C1c1ccsc1 (stereo not drawn),8,-4,1,8,4,-5,nt
COc1ccc2c(c1)NC(C)(C)C=C2C,46*,4,4,11,12,14,5
COc1cc(O)c2c(=O)c3c(O)ccc(O)c3oc2c1,55*,0,6,4,29,28,0
Oc1ccc(C23CC4CC(CC(C4)C2)C3)cc1O,59*,7,-3,4,8,18,81*
COc1cnc(-c2ccccn2)nc1Oc1ccc(Cl)c2ccccc12,53*,-6,4,1,-3,-1,54*
O=C(O)C(Cc1ccccc1)N1C(=O)c2ccccc2C1=O (stereo not drawn),10,3,4,0,1,-3,nt
COc1cccc(/C=N/NC(=O)c2c(C)nc3ccc(Br)cn23)c1O,54*,nt,nt,nt,nt,nt,52*
O=C(c1ccccc1NS(=O)(=O)c1ccc(F)cc1)N1CCCCC1,0,-2,4,-1,2,10,nt
COc1cc(C2Nc3cccc4cccc(c34)N2)cc(OC)c1O,39*,4,-1,47*,36*,-2,35
CC(C)(C)c1ccc(S(=O)(=O)N2CCCC2C(=O)N2CCN(c3ccccc3)CC2)cc1 (stereo not drawn),nt,2,nt,0,8,0,nt
COc1ccc(S(=O)(=O)N(C)C[C@H]2Oc3ccc(NC(=O)Nc4ccc5c(c4)OCO5)cc3CC(=O)N([C@@H](C)CO)C[C@@H]2C)cc1,-6,1,-5,18*,13,-1,nt
Brc1ccc(-c2ccc3c(n2)CCCN3Cc2ccccn2)cc1,nt,2,2,-7,9,-8,nt
N#CCC[C@H]1CC[C@]2(CCCN(C(=O)c3ccno3)C2)O1,nt,6,nt,4,2,-5,nt
O=C(O)c1cccc(S(=O)(=O)Nc2ccc(Oc3ccccc3)cc2)c1,-5,0,6,-2,24,-7,nt
O=C(CCN1CCCCC1)Nn1c(=S)[nH]c2ccccc2c1=O,-6,24*,-3,4,1,1,nt
CCCCC(=O)NC(c1ccco1)c1cc(Cl)c2cccnc2c1O (stereo not drawn),59*,-2,-2,11,5,12,65*
O=C(O)COc1ccc(/C=C2\SC(=Nc3ccccc3)N(c3ccccc3)C2=O)cc1,7,1,3,-1,14,0,nt
CC[C@]12c3[nH]c4cc(-c5ccco5)ccc4c3CCN1C(=O)[C@@H](CC(=O)NCC13CC4CC(CC(C4)C1)C3)C[C@@H]2C(=O)N1CCN(C(=O)C2CC2)CC1,0,11,-4,4,10,17,nt
CC(=O)Nc1cccc(C(=O)/C=C/c2ccc[nH]2)c1,4,22*,-9,6,17,-3,nt
CC(C)(C)NC(=S)Nc1ccc(Nc2ccccc2)cc1,46*,4,2,2,6,24,7
